Laboratory results reported in ChEMBL document CHEMBL1129264, “Mercaptoacyl dipeptides as orally active dual inhibitors of angiotensin-converting enzyme and neutral endopeptidase” (1996).
One block for each molecule: values may come before it.

How the values were obtained:
[1] = target: T1, Angiotensin-converting enzyme (Rattus norvegicus) (UniProt P47820); assay: Compound was tested for plasma inhibition of Angiotensin I converting enzyme activity in the conscious rat. Expressed as Inhibition of AI pressor response at 2 hr at a dose of 12.1 mg/kg po; assay type: organism-based; parameters: dose 12.1 mg/kg
T1 sequence (whole entry): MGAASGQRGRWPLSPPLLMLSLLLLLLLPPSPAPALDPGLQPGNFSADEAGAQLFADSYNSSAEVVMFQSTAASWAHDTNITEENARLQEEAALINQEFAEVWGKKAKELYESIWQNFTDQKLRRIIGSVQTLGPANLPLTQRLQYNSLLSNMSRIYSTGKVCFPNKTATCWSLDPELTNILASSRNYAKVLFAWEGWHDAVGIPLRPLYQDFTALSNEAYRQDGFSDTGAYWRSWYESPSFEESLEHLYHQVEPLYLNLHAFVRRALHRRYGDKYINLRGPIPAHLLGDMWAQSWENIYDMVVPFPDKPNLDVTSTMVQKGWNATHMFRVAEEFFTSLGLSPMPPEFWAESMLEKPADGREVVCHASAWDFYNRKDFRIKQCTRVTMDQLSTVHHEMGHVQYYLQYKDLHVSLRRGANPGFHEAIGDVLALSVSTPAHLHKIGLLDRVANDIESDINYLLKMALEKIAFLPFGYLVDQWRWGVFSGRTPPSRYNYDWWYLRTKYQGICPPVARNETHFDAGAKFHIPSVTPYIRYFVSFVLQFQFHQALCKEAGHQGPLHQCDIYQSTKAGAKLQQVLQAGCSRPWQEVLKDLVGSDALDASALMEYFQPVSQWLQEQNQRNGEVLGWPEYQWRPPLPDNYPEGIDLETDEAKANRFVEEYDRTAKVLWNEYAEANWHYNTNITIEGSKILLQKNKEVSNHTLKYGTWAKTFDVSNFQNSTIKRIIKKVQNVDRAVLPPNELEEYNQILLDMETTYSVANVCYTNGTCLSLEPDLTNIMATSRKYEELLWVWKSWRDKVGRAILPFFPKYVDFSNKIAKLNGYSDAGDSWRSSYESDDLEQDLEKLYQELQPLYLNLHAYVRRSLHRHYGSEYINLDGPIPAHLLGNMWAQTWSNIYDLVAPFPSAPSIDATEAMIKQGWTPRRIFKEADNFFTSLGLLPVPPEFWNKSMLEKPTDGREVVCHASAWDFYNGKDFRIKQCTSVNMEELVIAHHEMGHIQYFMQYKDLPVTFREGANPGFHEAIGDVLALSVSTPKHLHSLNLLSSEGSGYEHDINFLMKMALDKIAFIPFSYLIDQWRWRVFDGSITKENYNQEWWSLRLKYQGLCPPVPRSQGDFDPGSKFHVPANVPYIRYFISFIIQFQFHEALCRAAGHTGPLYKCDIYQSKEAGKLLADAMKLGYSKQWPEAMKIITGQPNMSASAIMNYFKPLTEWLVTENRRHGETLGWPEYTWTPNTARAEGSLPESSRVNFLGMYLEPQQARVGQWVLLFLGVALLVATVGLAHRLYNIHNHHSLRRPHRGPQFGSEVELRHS
Method in brief: (§1)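 Male conscious normotensive Sprague-Dawley rats (275-390 g), given femoral arterial and venous catheters under methohexital sodium (75 mg/kg ip) anesthesia. Next day, pressor responses to three angiotensin-I challenges (300 ng/kg iv) recorded by direct arterial pressure. Compound then dosed orally, and AI challenge repeated at set times. Each post-dose response compared with the mean of the three baseline responses, giving % inhibition.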

[2] = target: T1, Angiotensin-converting enzyme (Rattus norvegicus); assay: Compound was tested for plasma inhibition of Angiotensin I converting enzyme activity in the conscious rat. Expressed as Inhibition of AI pressor response at 6 hr at a dose of 12.1 mg/kg po; assay type: organism-based; parameters: dose 12.1 mg/kg
Method in brief: (§2)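 Male conscious normotensive Sprague-Dawley rats (275-390 g), prepared under methohexital sodium (75 mg/kg ip) with femoral arterial and venous catheters. The next day, pressor responses to three angiotensin-I challenges (300 ng/kg iv) were recorded. Compound was then given orally and angiotensin-I challenges were repeated at set times. Percent inhibition is relative to the mean of the three baseline responses.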

[3] = target: T1, Angiotensin-converting enzyme (Rattus norvegicus); assay: Compound was tested for plasma inhibition of Angiotensin I converting enzyme activity in the conscious rat. Expressed as Inhibition of AI pressor response at 1 hr at a dose of 12.1 mg/kg po; assay type: organism-based; parameters: dose 12.1 mg/kg; method in brief: as §1
[4] = target: T1, Angiotensin-converting enzyme (Rattus norvegicus); assay: Compound was tested for plasma inhibition of Angiotensin I converting enzyme activity in the conscious rat. Expressed as Inhibition of AI pressor response at 4 hr at a dose of 12.1 mg/kg po; assay type: organism-based; parameters: dose 12.1 mg/kg; method in brief: as §1
[5] = target: T1, Angiotensin-converting enzyme (Rattus norvegicus); assay: Compound was tested for plasma inhibition of Angiotensin I converting enzyme activity in the conscious rat. Expressed as Inhibition of AI pressor response at 6 hr at a dose of 14.3 mg/kg po; assay type: organism-based; parameters: dose 14.3 mg/kg; method in brief: as §2
[6] = target: T1, Angiotensin-converting enzyme (Rattus norvegicus); assay: Compound was tested for plasma inhibition of Angiotensin I converting enzyme activity in the conscious rat. Expressed as Inhibition of AI pressor response at 1 hr at a dose of 14.3 mg/kg po; assay type: organism-based; parameters: dose 14.3 mg/kg; method in brief: as §1
[7] = target: T1, Angiotensin-converting enzyme (Rattus norvegicus); assay: Compound was tested for plasma inhibition of Angiotensin I converting enzyme activity in the conscious rat. Expressed as Inhibition of AI pressor response at 4 hr at a dose of 14.3 mg/kg po; assay type: organism-based; parameters: dose 14.3 mg/kg; method in brief: as §2
[8] = target: T1, Angiotensin-converting enzyme (Rattus norvegicus); assay: Compound was tested for plasma inhibition of Angiotensin I converting enzyme activity in the conscious rat. Expressed as Inhibition of AI pressor response at 2 hr at a dose of 14.3 mg/kg po; assay type: organism-based; parameters: dose 14.3 mg/kg; method in brief: as §1
[9] = test system: Rattus norvegicus; assay: Plasma ANF Concentration in the Conscious Rat at a dose of 14.3(po)mg/kg at 1 h; assay type: functional
Method in brief: (§3)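 Male Sprague-Dawley rats (275-390 g), catheterized in femoral artery and vein under ketamine (150 mg/kg)/acepromazine, tethered and recovered 24 h, studied conscious. Continuous iv rat ANF(99-126) infusion at 450 ng/kg/min for 5 h; baseline blood at 60 min, then oral dosing, sampling at 30-240 min.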

[10] = test system: Rattus norvegicus; assay: Plasma ANF Concentration in the Conscious Rat at a dose of 14.3(po)mg/kg at 2 h; assay type: functional; method in brief: as §3
[11] = test system: Rattus norvegicus; assay: Plasma ANF Concentration in the Conscious Rat at a dose of 14.3(po)mg/kg at 4 h; assay type: functional; method in brief: as §3
[12] = test system: Rattus norvegicus; assay: Plasma ANF Concentration in the Conscious Rat at a dose of 14.3(po)mg/kg at 0.5 h; assay type: functional; method in brief: as §3
[13] = target: T1, Angiotensin-converting enzyme (Rattus norvegicus); assay: Compound was tested for plasma inhibition of Angiotensin I converting enzyme activity in the conscious rat. Expressed as Inhibition of AI pressor response at 2 hr at a dose of 11.7 mg/kg po; assay type: organism-based; parameters: dose 11.7 mg/kg; method in brief: as §1
[14] = target: T1, Angiotensin-converting enzyme (Rattus norvegicus); assay: Compound was tested for plasma inhibition of Angiotensin I converting enzyme activity in the conscious rat. Expressed as Inhibition of AI pressor response at 6 hr at a dose of 11.7 mg/kg po; assay type: organism-based; parameters: dose 11.7 mg/kg; method in brief: as §2
[15] = target: T1, Angiotensin-converting enzyme (Rattus norvegicus); assay: Compound was tested for plasma inhibition of Angiotensin I converting enzyme activity in the conscious rat. Expressed as Inhibition of AI pressor response at 4 hr at a dose of 11.7 mg/kg po; assay type: organism-based; parameters: dose 11.7 mg/kg; method in brief: as §1
[16] = test system: Rattus norvegicus; assay: Plasma ANF Concentration in the Conscious Rat at a dose of 11.7(po)mg/kg at 1 h; assay type: functional
Method in brief: (§4)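 Male Sprague-Dawley rats (275-390 g) received femoral artery and vein catheters under ketamine (150 mg/kg)/acepromazine and recovered for 24 h, tethered, before study conscious. ratANF(99-126) was infused at 450 ng/kg/min iv for 5 h. Baseline blood was drawn at 60 min into the infusion, then compound was given po.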

[17] = test system: Rattus norvegicus; assay: Plasma ANF Concentration in the Conscious Rat at a dose of 11.7(po)mg/kg at 2 h; assay type: functional; method in brief: as §4
[18] = test system: Rattus norvegicus; assay: Plasma ANF Concentration in the Conscious Rat at a dose of 11.7(po)mg/kg at 4 h; assay type: functional; method in brief: as §4
[19] = test system: Rattus norvegicus; assay: Plasma ANF Concentration in the Conscious Rat at a dose of 11.7(po)mg/kg at 0.5 h; assay type: functional; method in brief: as §4
[20] = target: T1, Angiotensin-converting enzyme (Rattus norvegicus); assay: Compound was tested for plasma inhibition of Angiotensin I converting enzyme activity in the conscious rat. Expressed as Inhibition of AI pressor response at 1 hr at a dose of 11.7 mg/kg po; assay type: organism-based; parameters: dose 11.7 mg/kg; method in brief: as §1

inhibition [1]: 69%
inhibition [2]: 19%
inhibition [3]: 74%
inhibition [4]: 37%
SMILES: CCCOC(=O)[C@H](Cc1ccc(O)cc1)NC(=O)C1(NC(=O)[C@H](SC(C)=O)C(C)C)CCCC1

inhibition [5]: 60%
inhibition [6]: 78%
inhibition [7]: 67%
inhibition [8]: 75%
SMILES: CCOC(=O)[C@H](Cc1ccc(OC(=O)c2cccnc2)cc1)NC(=O)C1(NC(=O)[C@H](SC(C)=O)C(C)C)CCCC1
Control [9]: 234%
Control [10]: 246%
Control [11]: 277%
Control [12]: 246%

inhibition [13]: 81%
inhibition [14]: 77%
inhibition [15]: 79%
inhibition [20]: 73%
SMILES: CCOC(=O)[C@H](Cc1ccc(OC)cc1)NC(=O)C1(NC(=O)[C@H](SC(C)=O)C(C)C)CCCC1
Control [16]: 346%
Control [17]: 250%
Control [18]: 251%
Control [19]: 275%
